Measurements reported in the array DNA melting data of Ke et al. (doi:10.1101/2024.01.08.574731).

Experiments:
[1] = melting temperature; fluorescence melt of hairpins on a sequencing array, two-state fit, raised by 9.35 °C to match UV melts; conditions: sodium 0.088 M
Summary of the method: (§1)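 On a sequenced MiSeq flow cell, library hairpins with annealed Cy3 and quencher oligos were imaged for Cy3 fluorescence in 2.5 °C steps up to 60 °C, in 50 mM Na-HEPES pH 8.0, 25 mM NaCl. Normalisation used pre-quench Cy3 and control constructs. Bootstrapped two-state fits gave melting temperature and folding enthalpy, combined by inverse variance across four replicates and with fitted temperatures raised by 9.35 °C to match UV melts.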

[2] = folding enthalpy; higher = less favourable; fluorescence melt of hairpins on a sequencing array, two-state fit; conditions: sodium 0.088 M
Summary of the method: as §1

Sequence	Tm [1] [°C]	folding enthalpy [2] [kcal/mol]
GCATCGCGAAAGCCAGGC ((.(.((....)).).))	37.2	-10.4
GCATCGCGAAAGCGCCGC ((..(((....)))..))	38	-10.5
GCATCGCGAAAGCGGAGC ((..(((....)))..))	54.2	-16.5
GCATCGCGAAAGCGGGGC ((..(((....)))..))	63.1	-22.2
GCATCGCGAAAGCTTTGC (((..((....))..)))	41.2	-18.6
GCATCTACGAAAGTATGC (((..(((....))))))	34.6	-20.7
GCATCTGAAAAGATGC ((((((....))))))	64.7	-32.6
GCATGAACGAAAGTTTGC (((..(((....))))))	33.9	-20.5
GCATGAGAAATCATGC ((((((....))))))	56.4	-38.7
GCATGAGGAAACTTATGC ((((.((....)).))))	44.2	-34.7
GCATGAGGAAACTTGTGC (((..((....))..)))	35.9	-26.6
GCATGCACGAAAGTGTGC (((..(((....))))))	42.5	-13.3
GCATGCGGAAACGCACAC (..((((....))))..)	27.7	-9.47
GCATGGCGAAAGCAAGGC ((.(.((....)).).))	49.5	-17.2
GCATGGCGAAAGCAATGC ((((.((....)).))))	64.8	-30.6
GCATGGCGAAAGCAGTGC (((..((....))..)))	56.5	-19.7
GCATGGCGAAAGCCAAGC ((.((((....)))).))	61.6	-17.6
GCATGGCGAAAGCTCTGC (((..((....))..)))	43.2	-18
GCATGGGAAACCATGC ((((((....))))))	65.6	-34.4

Sequence	Tm [1] [°C]	folding enthalpy [2] [kcal/mol]
GCATGGGCGAAAGCCTGC (((..(((....))))))	48.7	-16.3
GCATGGGGAAACCCACAC (..((((....))))..)	29	-14.2
GCATGGGGAAACTCGTGC (((.(.(....).).)))	41	-26.2
GCATGTACGAAAGTATGC (((..(((....))))))	43.8	-29.3
GCATGTCGAAAGACGTGC (((.(((....))).)))	65.6	-36.8
GCATGTGGAAACACACGC ((.((((....)))).))	46	-25.8
GCATGTGGAAACGCATGC (((((.(....).)))))	55.9	-44.7
GCATGTGGAAACGTATGC ((((..(....)..))))	41	-26.3
GCATTACGAAAGTAGTGC (((.(((....))).)))	52.4	-31.7
GCATTCCGAAAGGAGTGC (((.(((....))).)))	58.4	-40
GCATTCGAAAGAAAATGC ((((((....)))..)))	34.6	-24.8
GCATTCGGAAACGAATAC (.(((((....))))).)	37	-19.8
GCATTGCGAAAGCATCGC ((..(((....)))..))	52.9	-11.8
GCATTGCGAAAGCATGGC ((..(((....)))..))	45.8	-19.9
GCATTGCGAAAGCCACGC ((.(.((....)).).))	38.2	-8.66
GCATTGCGAAAGCGCTGC (((..((....))..)))	45.7	-18.8
GCATTGCGAAAGCGGTGC (((..((....))..)))	58.8	-22.3
GCATTGCGAAAGCTATGC ((((.((....)).))))	62.5	-38.9
